Measurements as given in ChEMBL document CHEMBL4321838, “Drug Design Targeting T-Cell Factor-Driven Epithelial-Mesenchymal Transition as a Therapeutic Strategy for Colorectal Cancer” (J Med Chem, 2019).
Converted amounts (≈) assume the structure as drawn. Values belong to the compound of their own block, whether it stands above or below them. The source made the active and inactive calls.

Legend:
[1] = target: T1, DNA topoisomerase 2-alpha (Homo sapiens, UniProt P11388); assay: Inhibition of human topoisomerase 2alpha mediated decatenation at 30 uM using kDNA as susbtrate preincubated for 20 mins followed by substrate and ATP addition and measured after 1 hr by ethidium bromide staining based gel electrophoresis method relative to control
Summary of the method: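 Human TOP2A (3 U) preincubated 20 min at 37 °C with compound at 30 μM in 1.2% DMSO. Reaction started with 2 mM ATP and 35 ng kDNA and run 1 h at 37 °C. Products resolved on 0.8% agarose in TBE with 0.2 μg/mL ethidium bromide; decatenated bands compared with vehicle.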

[2] = target: T1, DNA topoisomerase 2-alpha; assay: Poison activity at topoisomerase 2alpha in human SW620 cells assessed as induction of DNA double stranded break by measuring gamma H2AX phosphorylation up to 40 uM after 6 hrs by Hoechst-33342 staining based immunofluorescence assay; assay type: cell-based
Summary of the method: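 SW620 monolayers, 20,000 cells per well, treated with compound for 6 or 24 h. Fixed in 4% paraformaldehyde, then permeabilised and blocked. Stained with γ-H2AX antibody overnight at 4 °C, FITC secondary antibody, and Hoechst 33342, then imaged at 20x.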

SW-620 [3] = assay: Anticlonogenic activity against human SW620 cells assessed as loss of cancer stem cell stemness by measuring inhibition of colony formation at 10 uM incubated for 24 hrs followed by replating and measured after 7 days by clonogenic assay; assay type: functional, cell-based
[4] = Cmax in CD-1 mouse at 50 mg/kg, ip by LC-MS/MS analysis; assay type: ADME, organism-based; parameters: dose 50 mg/kg, route intraperitoneal; settings: in vivo
Summary of the method: (§1)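 Female CD-1 mice, single IP injection at 50 mg/kg in 100% DMSO. Sampling from 0.25 to 24 h, three mice per time point (21 per compound). Heparinised blood was spun to plasma, mixed 1:1 with acidified acetonitrile (0.1% formic acid or 0.1% TFA depending on compound), centrifuged, then measured by LC-MS/MS.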

[5] = Drug metabolism in CD-1 mouse active microsomes assessed as metabolite formation at rate of first-order kinetics by LC-MS/MS analysis; assay type: ADME, Microsome
[6] = Tmax in CD-1 mouse at 50 mg/kg, ip by LC-MS/MS analysis; assay type: ADME, organism-based; settings: in vivo; summary of the method: as §1
[7] = Metabolic stability in CD-1 mouse inactive microsomes incubated for 1 hr by LC-MS/MS analysis; assay type: ADME, Microsome
Mus musculus = assay: Apparent volume of drug distribution in CD-1 mouse at 50 mg/kg, ip by LC-MS/MS analysis; assay type: ADME, organism-based; settings: in vivo; summary of the method: as §1
[8] = AUC(0 to t) in CD-1 mouse at 50 mg/kg, ip by LC-MS/MS analysis; assay type: ADME, organism-based; settings: in vivo; summary of the method: as §1
SW-620 [9] = assay: Cytotoxicity against human SW620 organoids assessed as cell death with loss of membrane integrity after 72 hrs by CellTox Green assay; assay type: functional, cell-based; settings: SW-620, 72 h
Summary of the method: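 SW620 tumor organoids exposed 72 h to inhibitor over 0–40 μM together with CellTox Green Express (0.5X). Whole-well mean fluorescence imaged (ex 488, em 500–550 nm). Normalised to lysis buffer as 0% viability and 0.4% DMSO as 100% viability.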

[10] = target: T1, DNA topoisomerase 2-alpha; assay: Inhibition of topoisomerase 2alpha dependent TCF transcription in human SW620 organoids transduced with TOPflash luminescent reporter after 72 hrs by luciferase based TOPFlash reporter gene assay
Summary of the method: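 SW620 cells stably carrying pCDH-TOPflash-luc grown as organoids: 5,000 cells per U-bottom well in phenol red-free RPMI with 5% FBS and 2% Matrigel, 72 h. Inhibitor then applied 72 h. One-Glo luciferase and CellTiter-Glo 3D added 1:1. Luciferase signal normalised to viability, then to DMSO controls.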

[11] = Half life of terminal disposition phase in CD-1 mouse at 50 mg/kg, ip by LC-MS/MS analysis; assay type: ADME, organism-based; settings: in vivo, read-out: t1/2lambda (converted); summary of the method: as §1
SW-620 [12] = assay: Antiinvasive activity in human SW620 organoids transduced with NucLight-Red virus assessed as inhibition of cell invasion at 10 uM incubated for 72 hrs and measured after 72 hrs by matrigel based fluorescence analysis; assay type: functional
Summary of the method: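 NucLight-Red-labelled SW620 organoids treated 72 h at 10 μM in 0.1% DMSO, then dissociated. 5,000 live cells per well seeded in 50% Matrigel in the upper chamber of a migration plate, 0.5% FBS above and 20% FBS below. Invading cells tracked by bottom-side fluorescence over days, six replicates per condition.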

[13] = Drug metabolism in CD-1 mouse active microsomes assessed as CYP450-mediated oxidative phase 1 metabolite formation measured within 30 mins by LC-MS/MS analysis; assay type: ADME; settings: 0.5 h
[14] = Half life in CD-1 mouse microsomes measured up to 1 hr by LC-MS analysis; assay type: ADME, Microsome
Summary of the method: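 Female CD-1 mouse liver microsomes (0.5 mg/mL), substrate 1 μg/mL and 1.5 mM NADPH in 0.1 M phosphate buffer pH 7.4 at 37 °C. Samples taken from 0 to 60 min and quenched with an equal volume of acetonitrile. Parent compound remaining measured by LC-MS/MS without internal standard.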

[15] = Clearance in CD-1 mouse at 50 mg/kg, ip by LC-MS/MS analysis; assay type: ADME, organism-based; settings: in vivo; summary of the method: as §1
[16] = Aqueous solubility of compound in PBS at 1 mg after 18 hrs by UV based analysis; assay type: physicochemical
Summary of the method: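 Undissolved material removed by centrifugation at 5,000g for 45 min. UV absorption compared with a fully saturated 1-propanol solution; solubility derived by linear regression.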

[17] = target: T1, DNA topoisomerase 2-alpha; assay: Inhibition of human topoisomerase 2alpha mediated decatenation using kDNA as susbtrate preincubated for 20 mins followed by substrate and ATP addition and measured after 1 hr by ethidium bromide staining based gel electrophoresis method
Summary of the method: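 IC50 from decatenation gels: TOP2A at 4 U per reaction, compound as 2-fold serial dilutions from 58.6 nM to 30 μM, 20 min preincubation. Then 2 mM ATP plus 35 ng kDNA for 1 h at 37 °C. Gels were 0.8% agarose with ethidium bromide, with decatenated and catenated DNA marker lanes.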

SW-620 [18] = assay: Induction of apoptosis in human SW620 organoids assessed as increase in cleaved caspase 3/7 level at 40 uM after 72 hrs by caspase-glo 3/7 luminescence assay relative to control; assay type: functional
Summary of the method: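 SW620 cells, 2,000 per well in 384-well ultra-low attachment plates with 2% Matrigel, grown 72 h into organoids, then dosed 72 h. Caspase-Glo 3/7 reagent added 1:1 and shaken 30 min; luminescence read. Staurosporine served as positive control and 0.4% DMSO as negative control.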

SW-620 [19] = assay: Induction of early stage cell death in human SW620 organoids transfected with EcadPro-RFP reporter assessed as loss of RFP reporter activity at 40 uM at after 72 hrs by Hoechst 33342 staining based mCherryRFP reporter gene assay; settings: sw-620, 72 h
[20] = target: T1, DNA topoisomerase 2-alpha; assay: Inhibition of topoisomerase 2alpha in human SW620 organoids transfected with VimPro-GFP reporter assessed as reversion of epithelial-mesenchymal transition by measuring reduction in vimentin expression up to 40 uM after 72 hrs by Hoechst 33342 staining based GFP reporter gene assay
Summary of the method: (§2)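 SW620 cells stably carrying VimPro-GFP or EcadPro-mCherry (puromycin selected) grown as organoids and dosed 72 h. Stained with 16 μM Hoechst 33342 for 1 h and imaged as 15 z-layers, 26.5 μm apart. Nuclei segmented and GFP- or mCherry-positive cells counted above background thresholds. Percent positive cells normalised to DMSO.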

SW-620 [21] = assay: Cytotoxicity against human SW620 organoids assessed as growth inhibition at 10 uM after 72 hrs by brightfield imaging of organoid volume
[22] = target: T1, DNA topoisomerase 2-alpha; assay: Inhibition of topoisomerase 2alpha in human SW620 organoids transfected with EcadPro-RFP reporter assessed as reversion of epithelial-mesenchymal transition by measuring increase in E-cadherin expression up to 40 uM after 72 hrs by Hoechst 33342 staining based mCherryRFP reporter gene assay; summary of the method: as §2

T1 sequence (P11388 whole entry): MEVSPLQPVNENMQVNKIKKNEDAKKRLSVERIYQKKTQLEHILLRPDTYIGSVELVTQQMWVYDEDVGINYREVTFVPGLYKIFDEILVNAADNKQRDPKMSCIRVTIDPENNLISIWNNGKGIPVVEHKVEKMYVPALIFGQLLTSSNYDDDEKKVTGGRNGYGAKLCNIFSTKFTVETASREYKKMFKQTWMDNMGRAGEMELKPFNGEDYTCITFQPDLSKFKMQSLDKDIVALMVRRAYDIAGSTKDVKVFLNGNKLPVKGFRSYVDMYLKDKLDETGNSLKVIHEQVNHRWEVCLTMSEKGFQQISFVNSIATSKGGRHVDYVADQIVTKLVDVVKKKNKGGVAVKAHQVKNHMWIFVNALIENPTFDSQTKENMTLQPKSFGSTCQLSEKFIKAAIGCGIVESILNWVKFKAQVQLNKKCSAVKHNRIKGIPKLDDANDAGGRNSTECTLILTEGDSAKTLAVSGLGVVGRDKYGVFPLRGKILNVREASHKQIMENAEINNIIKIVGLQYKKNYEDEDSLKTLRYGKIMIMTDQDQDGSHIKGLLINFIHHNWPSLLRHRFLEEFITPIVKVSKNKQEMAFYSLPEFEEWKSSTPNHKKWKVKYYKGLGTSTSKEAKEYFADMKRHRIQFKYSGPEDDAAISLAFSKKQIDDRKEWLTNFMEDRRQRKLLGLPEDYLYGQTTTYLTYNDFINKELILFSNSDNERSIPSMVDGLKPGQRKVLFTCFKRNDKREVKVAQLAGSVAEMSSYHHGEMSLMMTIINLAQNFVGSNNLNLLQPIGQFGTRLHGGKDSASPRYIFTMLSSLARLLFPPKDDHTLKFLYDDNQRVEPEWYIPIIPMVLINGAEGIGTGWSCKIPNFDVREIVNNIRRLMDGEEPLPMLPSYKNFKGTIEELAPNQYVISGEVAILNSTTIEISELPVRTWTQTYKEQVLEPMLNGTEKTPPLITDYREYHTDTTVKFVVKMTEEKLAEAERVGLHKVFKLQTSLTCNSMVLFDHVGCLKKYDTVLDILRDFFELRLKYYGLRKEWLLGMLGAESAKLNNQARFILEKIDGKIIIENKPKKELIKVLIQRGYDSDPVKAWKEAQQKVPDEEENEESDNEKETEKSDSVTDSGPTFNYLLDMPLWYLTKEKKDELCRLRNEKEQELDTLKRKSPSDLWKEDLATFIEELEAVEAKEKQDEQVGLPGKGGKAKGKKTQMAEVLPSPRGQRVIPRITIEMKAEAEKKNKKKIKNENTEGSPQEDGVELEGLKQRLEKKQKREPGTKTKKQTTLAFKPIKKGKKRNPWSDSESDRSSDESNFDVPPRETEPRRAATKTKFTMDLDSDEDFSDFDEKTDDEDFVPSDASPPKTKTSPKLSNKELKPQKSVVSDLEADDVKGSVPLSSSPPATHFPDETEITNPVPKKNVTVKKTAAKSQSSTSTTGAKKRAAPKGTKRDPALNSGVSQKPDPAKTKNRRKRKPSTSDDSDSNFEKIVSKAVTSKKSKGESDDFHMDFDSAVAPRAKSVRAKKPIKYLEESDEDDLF

inhibition [1]: 1%
Structure (SMILES): CC(=O)Nc1ccc2c(-c3ccc(F)cc3)ccnc2c1O

Structure (SMILES): Cn1ccc2c(c1=O)C(=O)c1nccc3c1c-2nc1ccccc13 [NEOAMPHIMIDINE]
Activity [2]: Not Active

Cmax [4]: 6830 ng/mL
Drug metabolism [5]: Metabolite_Detected
inhibition [1]: 83%
Tmax [6]: 15 min
Stability [7]: Stable
Vz (Mus musculus): 32 L/kg
AUC(0-t) [8]: 12900 ng·h/mL
IC50 [10]: 2.5 µM
half-life [11]: 358 min
Drug metabolism [13]: Metabolite_Notdetected
t1/2 [14]: 14 min
CL/F [15]: 61.8 mL/min/kg
solubility thermodynamic at 18 h [16]: 1160 µg/mL (≈ 2780 µM)
Structure (SMILES): O=C(CCN1CCOCC1)Nc1ccc2c(-c3cc4ccccc4o3)ccnc2c1O
inhibition (SW-620 [3]): Active
EC50 (SW-620 [9]): 17.4 µM
inhibition (SW-620 [12]): Active

inhibition [1]: 0%
Structure (SMILES): CC(=O)Nc1ccc2c(-c3cc(Cl)ccc3O)ccnc2c1O

inhibition [1]: 0%
Structure (SMILES): CC(=O)Nc1ccc2c(-c3cncnc3)ccnc2c1O

inhibition [1]: 0%
Structure (SMILES): CC(=O)Nc1ccc2c(-c3ccco3)ccnc2c1O

Cmax [4]: 707 ng/mL
Drug metabolism [5]: Metabolite_Detected
inhibition [1]: 100%
Tmax [6]: 15 min
Stability [7]: Stable
Vz (Mus musculus): 108.9 L/kg
AUC(0-t) [8]: 2840 ng·h/mL
IC50 [10]: 1 µM
half-life [11]: 266 min
Drug metabolism [13]: Metabolite_Notdetected
t1/2 [14]: > 60 min
CL/F [15]: 283 mL/min/kg
solubility thermodynamic at 18 h [16]: 28 µg/mL (≈ 88 µM)
Structure (SMILES): CC(=O)Nc1ccc2c(-c3cc4ccccc4o3)ccnc2c1O
inhibition (SW-620 [3]): Active
EC50 (SW-620 [9]): > 30 µM
inhibition (SW-620 [12]): Active

inhibition [1]: 0%
Structure (SMILES): COc1ccc(F)cc1-c1ccnc2c(OC)c(NC(C)=O)ccc12

inhibition [1]: 0%
Structure (SMILES): COc1c(NC(C)=O)ccc2c(-c3cc(F)ccc3O)ccnc12

inhibition [1]: 3%
Structure (SMILES): CC(=O)Nc1cccc(-c2ccnc3c(O)c(NC(C)=O)ccc23)c1

inhibition [1]: 97%
Structure (SMILES): CC(=O)Nc1ccc2c(-c3ccc(C(F)(F)F)cc3)ccnc2c1O

IC50 [17]: 3.4 µM
Drug metabolism [5]: Metabolite_Detected
inhibition [1]: 97%
Stability [7]: Stable
Drug metabolism [13]: Metabolite_Notdetected
Structure (SMILES): CC(=O)Nc1ccc2c(-c3cccc(C(F)(F)F)c3)ccnc2c1O

Cmax [4]: 1980 ng/mL
Drug metabolism [5]: Metabolite_Detected
inhibition [1]: 100%
Tmax [6]: 15 min
Stability [7]: Stable
Vz (Mus musculus): 69.3 L/kg
AUC(0-t) [8]: 5890 ng·h/mL
inhibition [20]: Active
inhibition [22]: Active
IC50 [10]: 1.1 µM
half-life [11]: 350 min
Drug metabolism [13]: Metabolite_Notdetected
t1/2 [14]: 30.18 min
CL/F [15]: 137 mL/min/kg
solubility thermodynamic at 18 h [16]: 45 µg/mL (≈ 112 µM)
Structure (SMILES): O=C(CN1CCOCC1)Nc1ccc2c(-c3cc4ccccc4o3)ccnc2c1O
fold change (FC) (SW-620 [18]): 3
Activity (SW-620 [19]): Active
EC50 (SW-620 [9]): 22 µM
growth inhibition (GI) (SW-620 [21]): Active
